# An excerpt weighted towards active compounds, which were near 5.5% of everything screened.
# Yeast growth inh = growth inhibitors of yeast BB579 in restrictive medium, primary screen, yeast lifespan-shortening project, S. cerevisiae; 140,000 compounds, 0.51% hits; OD615, 48 h; inhibition, % at 10 µM;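 active = inhibition above a set limit, 3 SD over the mean compound inhibition, cut at about 44% in these data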
#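 controls = amphotericin B 10 µg/mL, positive | assay system = DeaD yeast strain BB579 | schedule = 48 h compound exposure at 30 °C after 4 h preincubation | detection = OD615 turbidity measurement | medium = restrictive CSMM-D medium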
# Yeast life ext = compounds extending yeast replicative lifespan, primary screen, S. cerevisiae, OD615. S. cerevisiae growth with nicotinamide; deaD strain in restrictive glucose medium. inhibition of the nicotinamide effect, % at 10 µM. 130,000 compounds, 0.68% hits. AID 775, 2007;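 active = inhibition above a set limit, placed 3 SD over the median of all compounds, cut at about 26% in these data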;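 note: 0% = nicotinamide-treated wells and 100% = cells grown without nicotinamide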
#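 assay system = DeaD-strain S. cerevisiae | measured by = absorbance at 615 nm | probe or stimulus = nicotinamide 1.5 mM | buffer or medium = CSMM-D glucose medium, restrictive | times = 48 h at 30 °C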
# WT yeast gro inh = growth inhibition of WT strain, primary screen, mitochondrial fusion inhibitor project, WT and mutant strains, chemical genetic; AID 1362, 2008; 190,000 compounds, 2.1% hits; inhibition, % at 10 µM; mitochondrial fusion phenotypic screen; in the data active = inhibition above about 58%; tested in S. cerevisiae
# KCC2 mod = KCC2 cotransporter modulators, thallium flux, primary screen, cell-based, HEK293 KCC2, FluoZin-2 fluorescence, MLSMR | B-score of Tl+ flux slope (higher = more flux/activation; lower = inhibition) at 10 µM | 190,000 compounds, 2.2% hits | KCC2 cells, thallium flux FluoZin-2 fluorescence | Solute carrier family 12 member 5 (Homo sapiens), Q9H2X9;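 active = thallium flux slope and its plate-corrected score both differing from the plate sample mean at a set confidence after two filtering rounds, in either direction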;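 note: slope of fluorescence scaled to starting intensity during 10 to 20 s after thallium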
# Target sequence (Q9H2X9 whole entry, looked up): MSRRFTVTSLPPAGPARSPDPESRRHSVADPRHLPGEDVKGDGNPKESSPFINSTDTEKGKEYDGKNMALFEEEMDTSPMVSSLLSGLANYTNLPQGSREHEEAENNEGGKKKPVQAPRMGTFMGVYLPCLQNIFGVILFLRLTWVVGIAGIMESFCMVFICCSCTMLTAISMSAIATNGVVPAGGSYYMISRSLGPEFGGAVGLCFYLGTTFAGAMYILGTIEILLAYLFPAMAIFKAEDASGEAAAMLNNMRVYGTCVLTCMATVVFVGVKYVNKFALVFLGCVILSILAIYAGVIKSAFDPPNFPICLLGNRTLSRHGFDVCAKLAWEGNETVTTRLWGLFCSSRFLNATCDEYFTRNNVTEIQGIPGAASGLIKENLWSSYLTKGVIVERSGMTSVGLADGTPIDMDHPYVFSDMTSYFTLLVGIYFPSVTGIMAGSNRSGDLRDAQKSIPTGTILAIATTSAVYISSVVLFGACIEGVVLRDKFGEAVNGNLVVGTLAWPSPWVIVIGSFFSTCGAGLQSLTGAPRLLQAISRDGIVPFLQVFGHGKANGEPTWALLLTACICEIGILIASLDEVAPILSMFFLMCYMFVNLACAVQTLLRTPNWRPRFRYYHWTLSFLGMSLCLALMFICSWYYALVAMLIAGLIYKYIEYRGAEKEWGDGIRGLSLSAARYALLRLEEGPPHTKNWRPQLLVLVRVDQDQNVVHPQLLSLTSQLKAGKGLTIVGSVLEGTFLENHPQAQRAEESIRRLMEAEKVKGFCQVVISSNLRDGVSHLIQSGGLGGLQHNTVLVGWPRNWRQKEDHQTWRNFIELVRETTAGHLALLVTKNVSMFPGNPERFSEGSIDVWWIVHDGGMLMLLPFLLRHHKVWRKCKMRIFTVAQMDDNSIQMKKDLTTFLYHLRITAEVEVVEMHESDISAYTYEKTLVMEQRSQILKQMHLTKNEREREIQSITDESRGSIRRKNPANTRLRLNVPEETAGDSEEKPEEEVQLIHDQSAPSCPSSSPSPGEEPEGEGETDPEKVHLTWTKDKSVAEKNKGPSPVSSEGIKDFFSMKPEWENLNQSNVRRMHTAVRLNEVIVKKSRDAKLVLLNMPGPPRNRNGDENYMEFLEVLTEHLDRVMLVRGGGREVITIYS
# RAM inhibit = inhibitors of the yeast RAM network, primary screen, dse1pr::URA3 reporter, 5-FOA selection; S. cerevisiae dse1pr::URA3 reporter, 5-FOA growth OD615, 2 d; analog-sensitive cbk1-as2 kinase mutant strain; inhibition, % at 50 µM; 190,000 compounds, 1.8% hits;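 active = inhibition above a set limit, 3 SD over mean compound inhibition, cut at about 8.4% in these data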;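 note: 0% = DMSO-only wells with no growth and 100% = 10 µM 1-NA-PP1 full growth; inhibition rescues growth on 5-FOA so higher OD means more RAM inhibition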
# An asterisk follows results filed as active; . = no result given.
SMILES,Yeast growth inh,Yeast life ext,WT yeast gro inh,KCC2 mod,RAM inhibit
CC(C)C(NC(=O)C12CC3CC(CC(C3)C1)C2)C(=O)NC1=NCCS1 (configuration not stated),-4.2,-15.2,65.6*,0.217,1.1
COc1ccc(-n2c(SCC(=O)NCc3ccco3)nc3c([nH]c4ccccc43)c2=O)cc1,2.3,-3.4,6.3,-0.169,4.3
COc1cc(NC(=S)NCc2ccc(S(N)(=O)=O)cc2)c(OC)cc1Cl,-0.1,-2.1,-1.0,1.92,2.1
O=C(N/N=C(\Cc1ncc[nH]1)c1ccccc1)c1cccnc1,.,.,-2.0,0.256,1.0
COc1cc(OC)cc(-c2nnc(SCC(=O)Nc3cccc(C(=O)O)c3)s2)c1,.,.,1.5,-0.201,2.3
Cn1cc(C(=O)N/N=C/C2=C(N3CCOCC3)C(=C\c3ccccc3)/CC2)ccc1=O,-31.8,3.5,3.4,-0.712,-0.5
Cc1ccc(S(=O)(=O)NCCc2nnc3ccc(SCC(=O)Nc4nc5ccccc5s4)nn23)cc1,-11.8,0.5,7.1,0.061,10.0*
COc1ccc(C(=O)/C=C/Nc2ccc(C)cn2)cc1OC,52.0*,.,3.4,.,1.9
Cc1ccc(-c2nc3sc(C(N)=O)c(N)c3c3c2CCCC3)cc1,46.4*,-6.8,49.7,0.18,-1.0
COc1ccc(Oc2ccc(/C=C/C(=O)c3ccc(O)cc3)cc2[N+](=O)[O-])cc1,-69.6,4.3,28.4,1.14,11.1*
CCOc1c(OC(C)=O)ccc(/C=C/c2ccc3cccc(OC(C)=O)c3n2)c1[N+](=O)[O-],-30.5,-4.6,65.0*,-0.325,2.1
CCOC(=O)Cc1csc(Nc2ccc(Cl)cc2)n1,-10.8,-6.5,29.9,-0.512,0.9
O=C(NCc1nnc(SCc2ccccc2)n1-c1ccccc1)C12CC3CC(CC(C3)C1)C2,-19.3,-4.9,-7.0,-1.75,-0.2
COc1cc(/C=C2\SC(=S)NC2=O)ccc1OS(=O)(=O)c1ccccc1,-28.0,1.8,79.2*,80.2*,4.9
CC(C)(C)c1ccc(NC(=O)c2ccccc2)c([N+](=O)[O-])c1,.,.,65.8*,-0.22,2.8
COc1ccccc1NC(=O)COc1ccccc1,-39.0,-14.2,13.6,-0.156,2.0
CCCCn1c(CN2CCN(c3cccc(Cl)c3)CC2)nc2c1c(=O)n(C)c(=O)n2C,-38.8,-7.9,71.8*,-2.37,0.0
O=C(O)c1[nH]c2ccc(Cl)cc2c1CC(=O)N1CCN(c2ccccc2)CC1,-26.3,-11.2,19.2,0.268,11.4*
Cc1ccc(NC(=S)N(Cc2ccc(Br)cc2)Cc2ccc(C(=O)O)cc2)cc1C,.,.,67.5*,-1.13,3.2
C=CS(=O)(=O)c1sc(Cl)c(N2CCOCC2)c1[N+](=O)[O-],.,.,-13.8,-3.64*,-1.4
CCN=c1scc(-c2ccccc2)n1/N=C/c1ccccn1,-14.2,-8.1,43.0,-3.77*,0.9
CCOc1cccc(OCCCNCCCOC)c1,-19.7,-7.0,60.4*,0.0384,0.7
CCc1ccc(NS(=O)(=O)c2ccc(OC)c(C)c2)cc1,-47.1,14.3,58.8*,-1.67,4.9
CCN(CC)CCCNC(=O)CSc1nc(-c2ccc(F)cc2)cc(C(F)(F)F)n1,.,.,-2.8,-0.323,-0.8
O=S(=O)(NCCC(c1ccc(F)cc1)c1ccco1)c1ccccc1 (configuration not stated),-6.3,2.2,60.5*,-1.1,3.3
SMILES,Yeast growth inh,Yeast life ext,WT yeast gro inh,KCC2 mod,RAM inhibit
O=C(CCS(=O)(=O)c1cccs1)N1CCN(c2ccc(F)cc2)CC1,-12.9,-6.4,-15.3,.,1.1
NC(=O)c1ccc2c(c1)OCCO2,-68.5,-4.4,-1.0,-3.19*,1.4
COc1ccc(C/C(C)=N/NC(=S)Nc2ccc(C)c(C)c2)cc1,-26.9,-5.3,3.5,2.06,1.0
Cc1ccc(OCC(=O)NC(=S)Nc2ccc(Br)c(C)n2)cc1,-82.8,-9.4,-0.1,.,3.3
O=C(OCc1nnc(-c2ccccc2)o1)c1ccc(CO)cc1,.,.,-8.3,-0.0408,0.1
CN1CCN(CC(=O)Nc2ccc(Cl)cc2Cl)CC1,-25.1,40.0*,11.3,0.643,1.3
Cc1c(C(=O)C(=O)N2CCCc3ccccc32)c2ccccc2n1C,-29.3,5.1,-4.6,-2.04,1.0
C=C(C)CN(CC)C(=O)COc1ccc(S(=O)(=O)Nc2ccc(OC)cc2)cc1,2.7,108.5*,-9.9,-0.842,4.0
NS(=O)(=O)c1ccc(CCNC(=O)CSc2nc3ccccc3c(=O)n2CCC(=O)N2CCCCC2)cc1,.,.,-2.3,0.644,1.1
CCOC(=O)/C(=C/c1c2ccccc2cc2ccccc12)NC(=O)c1ccccc1,-37.1,-16.9,60.4*,.,1.4
Cc1ccccc1N1CCN(c2ncnc3scc(-c4cccs4)c23)CC1,-26.3,-15.8,64.8*,.,4.6
Cc1c(C#N)c(NC(=O)CCl)n(Cc2cccs2)c1C,.,.,-20.4,0.318,3.2
CC(C)(Oc1ccc(Cl)cc1)C(=O)N(Cc1ccccc1)c1ccccn1,-24.5,25.2,29.9,-0.0671,-0.7
NC(=O)c1cccc(S(=O)(=O)N2CCCCC2)c1,-8.1,-3.6,-0.1,0.585,-1.1
Cc1cc(C)c2nc(C(F)(F)F)nc(N3CC(C)OC(C)C3)c2c1 (configuration not stated),-18.5,-15.5,77.0*,0.0145,3.9
CC(C)CNC(=O)CSc1nnc(CN2CCCCCC2=O)n1-c1ccccn1,4.3,28.7*,-2.1,.,1.0
Cc1cc2ccccc2n1CCNC(=O)C(C)C,-9.5,-3.3,18.3,-0.058,-0.5
CCOC(=O)/C(=C\c1ccccc1)NC(=O)c1ccccc1,.,.,.,0.0278,.
CCNC(=S)N(Cc1ccco1)Cc1cc2cc(OCC)ccc2[nH]c1=O,.,.,5.0,-0.41,9.7*
CC(NC(=O)CCCCCCN1C(=O)c2ccccc2C1=O)c1ccc2c(c1)CCCC2 (configuration not stated),-47.1,6.8,-14.0,-2.19,10.7*
CCOCc1c(C(=O)NC2=Nc3ccccc3NC(CC)=C2C(=O)OCC)oc2ccccc12,.,.,26.0,-0.89,10.3*
COc1cnc(-c2ccccc2)nc1Oc1ccc(C(C)(C)C)cc1,-47.0,-11.6,25.9,-0.421,11.0*
CSc1ccccc1NC(=O)COC(=O)c1ccccc1Cc1ccccc1,-33.5,-4.2,29.4,0.875,1.8
O=C(c1cccc2nc3ccccc3nc12)N1CCOCC1,.,.,.,0.944,.
COc1ccc(S(=O)(=O)N2CCC(C(=O)Nc3ccc4c(c3)OCCO4)CC2)cc1OC,-34.2,-4.5,2.0,.,10.8*
